# Source: ChEMBL document CHEMBL3259621, “Novel merosesquiterpene exerts a potent antitumor activity against breast cancer cells in vitro and in vivo” (Eur J Med Chem, 2014)
# The source made the active and inactive calls. No cut-off for these calls is given here.
# Experiments:
# [1] = test system: MCF7; assay: Cell cycle arrest in human MCF7 cells assessed as accumulation at […] phase at 2 uM after 48 hrs by propidium iodide/RNAse staining-based FACS analysis (reference value: 8.02 %); assay type: functional
# [2] = test system: MCF7; assay: Cell cycle arrest in human MCF7 cells assessed as accumulation at […] phase at 3 uM after 48 hrs by propidium iodide/RNAse staining-based FACS analysis (reference value: 8.02 %); assay type: functional
# [3] = test system: MCF7; assay: Induction of apoptosis in human MCF7 cells assessed as early apoptotic cells at 2 uM after 48 hrs by annexin V staining-based flow cytometry (reference value: 0.205 %); assay type: functional
# [4] = test system: MCF7; assay: Induction of apoptosis in human MCF7 cells assessed as late apoptotic cells at 1 uM after 48 hrs by annexin V staining-based flow cytometry (reference value: 3.24 %); assay type: functional
# [5] = test system: MCF7; assay: Induction of apoptosis in human MCF7 cells assessed as late apoptotic cells at 3 uM after 48 hrs by annexin V staining-based flow cytometry (reference value: 3.24 %); assay type: functional
# [6] = test system: MCF7; assay: Induction of apoptosis in human MCF7 cells assessed as apoptotic cells at 1 uM after 48 hrs by annexin V staining-based flow cytometry (reference value: 3.44 %); assay type: functional
# [7] = test system: MCF7; assay: Induction of apoptosis in human MCF7 cells assessed as reduction in cyclin B1 protein expression at 2 uM after 16 hrs by Western blotting analysis; assay type: functional; design: scale not given: the % may be the effect or the level left
# In short: (§1)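 MCF-7 seeded at 5 × 10⁴/cm² and exposed at 24 h to 2 µM compound for 0, 4, 8, 16 and 24 h. Lysates separated on 12% SDS gels, transferred to nitrocellulose, blocked in 5% milk. Primary antibodies applied overnight at 4 °C, then secondary 1 h at room temperature. Detection by ECL chemiluminescence with β-actin as loading reference.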
# [8] = test system: MCF7; assay: Induction of apoptosis in human MCF7 cells assessed as reduction in c-myc expression at 2 uM after 16 hrs by Western blotting analysis relative to control; assay type: functional; design: scale not given: the % may be the effect or the level left; in short: as §1
# [9] = test system: MCF7; assay: Induction of apoptosis in human MCF7 cells assessed as increase in total p53 expression level at 2 uM after 4 to 24 hrs by Western blotting analysis relative to control; assay type: functional, cell-based; in short: as §1
# [10] = test system: MCF7; assay: Induction of apoptosis in human MCF7 cells assessed as increase in phosphorylated p53 level at 2 uM after 4 to 24 hrs by Western blotting analysis relative to control; assay type: functional, cell-based; in short: as §1
# [11] = biological target: T1, Mitogen-activated protein kinase; ERK1/ERK2 (Homo sapiens) (UniProt P27361+P28482); assay: Increase of p44/42 MAPK phosphorylation in human MCF7 cells at 2 uM up to 4 hrs by Western blotting analysis relative to control; assay type: cell-based; in short: as §1
# [12] = biological target: T1, Mitogen-activated protein kinase; ERK1/ERK2 (Homo sapiens); assay: Increase of p44/42 MAPK phosphorylation in human MCF7 cells at 2 uM after 4 to 24 hrs by Western blotting analysis relative to control; assay type: cell-based; in short: as §1
# [13] = test system: MCF7; assay: Induction of apoptosis in human MCF7 cells assessed as increase in beta-cadenin expression at 1 to 2 uM after 48 hrs by FACS analysis; assay type: functional, cell-based
# In short: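 MCF-7 seeded at 5 × 10⁴/cm² and treated at 24 h with 1 or 2 µM compound for 48 h. Labelled with fluorochrome-conjugated anti-E-cadherin or anti-β-catenin antibody for 30 min at 4 °C in the dark, washed in PBS. Mean fluorescence intensity measured by FACScan flow cytometry.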
# [14] = test system: Mus musculus; assay: Toxicity in C57BL/6 mouse allografted with mouse E0771 cells assessed as survival at 5 to 15 mg/kg, po; assay type: organism-based; design: dose 5-15 mg/kg, route oral; details: in vivo
# In short: (§2)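 C57BL/6 mice (10 per group) injected subcutaneously in the right side with 1 × 10⁶ E0771 cells. At day 9, with tumours at 75 mm³, mice were randomised to oral vehicle (1% methylcellulose) or 5, 10 or 15 mg/kg on six occasions. Animals were monitored to day 42 for survival and for signs of toxicity such as hair loss or diarrhoea.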
# [15] = test system: Mus musculus; assay: Toxicity in C57BL/6 mouse allografted with mouse E0771 cells assessed as diarrhea at 5 to 15 mg/kg, po; assay type: organism-based; design: dose 5-15 mg/kg, route oral; details: in vivo; in short: as §2
# [16] = Cytotoxicity against mouse E0771 cells after 3 days by SRB assay; assay type: functional, cell-based; details: E0771, 72 h
# In short: (§3)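 Cells seeded at 5 × 10³ cells/cm² in quadruplicate and, after 24 h, treated with increasing concentrations for 3 days. Compounds diluted from DMSO stock, final DMSO <0.1% v/v. Cells were fixed with cold 10% TCA, stained with 0.4% sulforhodamine B in 1% acetic acid, and dye solubilised in 10 mM Tris-base pH 10.5. OD read at 492 nm. IC50 obtained by linear interpolation on a semi-log dose-response curve.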
# [17] = test system: A549; assay: Cytotoxicity against human A549 cells after 3 days by SRB assay; assay type: functional, cell-based; details: A549, 72 h
# In short: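 Cells seeded in quadruplicate at 5 × 10³ cells/cm². Compound added at 24 h over increasing concentrations for 3 days. Cells fixed with cold 10% TCA, stained with 0.4% sulforhodamine B in 1% acetic acid, dye solubilized in 10 mM Tris pH 10.5, OD read at 492 nm. IC50 taken by linear interpolation of the semi-log dose-response curve. DMSO below 0.1% final.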
# [18] = test system: T47D; assay: Cytotoxicity against human T47D cells after 3 days by SRB assay; assay type: functional, cell-based; details: 72 h; in short: as §3
# [19] = Cytotoxicity against human MCF10A cells after 3 days by SRB assay; assay type: cell-based; details: MCF-10A, 72 h; in short: as §3
# [20] = Therapeutic index, ratio of IC50 for human MCF10A cells to IC50 for mouse E0771 cells; assay type: cell-based, MCF-10A; details: MCF10A cells versus E0771 cells, read-out: Ratio IC50
# [21] = Therapeutic index, ratio of IC50 for human CCD-18Co cells to IC50 for human T84 cells; assay type: cell-based, T84; CCD-18Co; details: CCD-18Co cells versus T84 cells, read-out: Ratio IC50
# [22] = Therapeutic index, ratio of IC50 for human CCD-18Co cells to IC50 for human SW480 cells; assay type: cell-based; details: CCD-18Co cells versus SW480 cells, read-out: Ratio IC50
# [23] = test system: MCF7; assay: Cytotoxicity against human MCF7 cells assessed as reduction in cell viability at 1 uM after 3 days by SRB assay relative to control; assay type: functional
# In short: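 MCF-7 seeded at high density (5 × 10⁴/cm²) and treated at 24 h with compound for 3 days, with or without 20 mM NAC. Viable cells quantified by sulforhodamine B staining, OD 492 nm. Viability reduction expressed versus untreated controls.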
# [24] = test system: MCF7; assay: Cell cycle arrest in human MCF7 cells assessed as accumulation at G0-G1 phase at 2 uM after 24 hrs by propidium iodide/RNAse staining-based FACS analysis (reference value: 42.34 %); assay type: functional
# [25] = test system: MCF7; assay: Cell cycle arrest in human MCF7 cells assessed as accumulation at G0-G1 phase at 3 uM after 24 hrs by propidium iodide/RNAse staining-based FACS analysis (reference value: 42.34 %); assay type: functional
# [26] = test system: MCF7; assay: Cell cycle arrest in human MCF7 cells assessed as accumulation at S phase at 2 uM after 24 hrs by propidium iodide/RNAse staining-based FACS analysis (reference value: 49.46 %); assay type: functional
# [27] = test system: MCF7; assay: Cell cycle arrest in human MCF7 cells assessed as accumulation at S phase at 3 uM after 24 hrs by propidium iodide/RNAse staining-based FACS analysis (reference value: 49.46 %); assay type: functional
# T1 sequence (P27361 whole entry, looked up): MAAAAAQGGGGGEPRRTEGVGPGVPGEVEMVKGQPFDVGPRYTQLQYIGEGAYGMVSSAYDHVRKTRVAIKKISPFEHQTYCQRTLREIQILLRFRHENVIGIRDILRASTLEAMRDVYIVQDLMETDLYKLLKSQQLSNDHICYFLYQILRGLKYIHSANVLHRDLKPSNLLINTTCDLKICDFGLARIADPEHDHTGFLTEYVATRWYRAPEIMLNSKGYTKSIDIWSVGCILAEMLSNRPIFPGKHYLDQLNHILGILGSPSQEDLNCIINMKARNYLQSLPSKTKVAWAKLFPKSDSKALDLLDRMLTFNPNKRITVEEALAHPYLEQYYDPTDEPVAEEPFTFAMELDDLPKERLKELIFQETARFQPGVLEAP
# T1 sequence (P28482 whole entry, looked up): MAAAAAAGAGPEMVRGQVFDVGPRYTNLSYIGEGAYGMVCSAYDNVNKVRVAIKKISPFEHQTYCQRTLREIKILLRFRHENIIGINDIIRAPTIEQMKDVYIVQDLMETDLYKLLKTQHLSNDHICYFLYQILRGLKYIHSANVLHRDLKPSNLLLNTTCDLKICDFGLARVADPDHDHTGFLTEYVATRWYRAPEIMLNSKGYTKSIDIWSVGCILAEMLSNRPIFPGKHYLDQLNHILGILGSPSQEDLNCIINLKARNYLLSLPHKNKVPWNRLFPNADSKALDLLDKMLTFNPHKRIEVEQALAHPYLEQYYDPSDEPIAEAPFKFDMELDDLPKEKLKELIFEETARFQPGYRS
structure (smiles),measurement,setting,value
C=C1CC[C@@H]2[C@](C)(CCC[C@]2(C)C(=O)OC)[C@H]1Cc1c(C)ccc2c1C(=O)C=CC2=O,Activity,[1],31.09%
same,Activity,[2],39.91%
same,Activity,[3],12.5%
same,Activity,[4],9.63%
same,Activity,[5],9.5%
same,Activity,[6],11.07%
same,Activity,[7],6%
same,Activity,[8],50%
same,Activity,[9],Active
same,Activity,[10],Active
same,Activity,[11],Active
same,Activity,[12],Active
same,Activity,[13],Active
same,Activity,[14],Non-toxic
same,Activity,[15],Non-toxic
same,IC50,[16],390 nM
same,IC50,[17],1380 nM
same,IC50,[18],630 nM
same,IC50,[19],3.15 µM
same,selectivity ratio,[20],8.08
same,selectivity ratio,[21],0.59
same,selectivity ratio,[22],0.36
same,viability,[23],90.21%
same,Activity,[24],66.6%
same,Activity,[25],75.7%
same,Activity,[26],29.15%
same,Activity,[27],4.25%
